# Sampled rows, rich in hits. Any-hit rate of the full collection: about 4.2%.
# OX1R antag-1 = antagonists of human orexin 1 receptor (OX1R); O43613; 330,000 tested, 1.8% active; OX1R-expressing cells, FRET antagonist read-out; inhibition, % at 6.6 µM; in the data active = inhibition mostly above about 38%, no sharp cut-off; inactive = mostly below about 40%;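 note: 0% = agonist challenge alone and 100% = reference antagonist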
# TAAR1 ag = agonists of human TAAR1; Q96RJ0; CHO RD-HGA16 TAAR1, Fluo-8 calcium fluorescence; vehicle wells 0%, saturating PEA agonist 100%; activation, % at 3 µM; 360,000 tested, 0.99% active;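 active = activation above the mean activation of all test compounds in the run plus 3 SD, cut at about 38% in these data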
#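 Assay system – CHO-derived RD-HGA16 cells with stable Gα16 and human TAAR1 · Compound dosing – one-point dosing at 3 µM (nominal) · Incubation – 17-24 h seeding, 75 min 37 °C dye, 30 min RT · Measured by – kinetic Fluo-8 calcium fluorescence · Control set – DMSO vehicle as 0%, PEA at EC100 as 100% · Repeats – single well for each compound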
# TAAR1 antagonist = antagonists of human TAAR1; Q96RJ0; CHO RD-HGA16 TAAR1, Fluo-8 calcium fluorescence, antagonist; inhibition, % at 3 µM; 360,000 tested, 1.5% active; AID 624466;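 active = inhibition above a per-plate cutoff, the mean inhibition of test compounds on that plate plus 3 SD, cut at about 49% in these data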;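 note: 0% = DMSO plus EC80 beta-PEA response and 100% = DMSO alone without agonist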
#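 Material: RD-HGA16 CHO cells with stable hTAAR1 and Gα16; Dosing: single nominal final test compound concentration of 3 µM; Schedule: seeding 17-24 h prior, 75-min 37 °C, 30-min RT dye loading; Detection: kinetic Fluo-8 calcium fluorescence measurement; Measure: % inhibition from peak post-agonist over basal fluorescence ratio; Benchmarks: vehicle and agonist controls.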
# CHO parental Ca = counter-screen: ATP calcium response change in parental CHO cells; parental CHO-K1, ATP-induced calcium, Fluo-8 fluorescence; inhibition, % at 5.6 µM; 330,000 tested, 0.63% active; AID 463079;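 active = inhibition above that plate's mean sample inhibition plus 3 SD, cut at about 26% in these data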;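 note: 0% = ATP-challenged DMSO wells and 100% = DMSO wells without ATP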
#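 Material: parental CHO cells / Compound: single nominal dose of 5.6 µM per compound / Signal: Fluo-8 fluorescence / Replicates: singlicate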
# OX1R antag-2 = antagonists of human orexin 1 receptor. inhibition, % at 5 µM. O43613. CHO/OX1R cells, Fluo-8 calcium fluorescence, orexin A. 330,000 tested, 0.43% active;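 active = inhibition above its plate's threshold, mean inhibition of all tested compounds on the plate plus 3 SD, cut at about 37% in these data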;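 note: 0% = orexin A challenge wells and 100% = SB-334867-A antagonist wells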
# GalR3 antagonist = human GalR3 antagonism; O60755; HEK293 GalR3-CNG cAMP membrane potential fluorescence; galR3 body fused to GalR1 C-terminus; inhibition, % at 3 µM; 360,000 tested, 0.44% active; AID 651719;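 active = inhibition above the screen-wide average plus 3 SD, cut at about 13% in these data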;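 note: forskolin and galanin both at EC90 stimulate the cells; cAMP rise reported by CNG channel membrane potential dye signal; 0% = forskolin plus galanin with DMSO and 100% = forskolin alone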
# Target sequence (O60755 1-299 limits assumed): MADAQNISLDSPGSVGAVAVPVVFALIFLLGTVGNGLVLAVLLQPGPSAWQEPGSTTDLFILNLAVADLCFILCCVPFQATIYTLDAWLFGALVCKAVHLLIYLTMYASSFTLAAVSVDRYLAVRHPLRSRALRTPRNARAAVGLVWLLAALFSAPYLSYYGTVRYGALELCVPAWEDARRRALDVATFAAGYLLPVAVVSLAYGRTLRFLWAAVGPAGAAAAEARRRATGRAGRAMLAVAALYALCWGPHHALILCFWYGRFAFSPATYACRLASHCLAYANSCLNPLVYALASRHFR
# Active calls of the source: *; nt = not tested or not shown.
SMILES,OX1R antag-1,TAAR1 ag,TAAR1 antagonist,CHO parental Ca,OX1R antag-2,GalR3 antagonist
COc1cccc2c(=O)cc(C)n(CC(=O)Nc3ccc(C)c(C)c3)c12,49*,8,3,47*,-1,-7
COc1ccc(/C=C2\Sc3ccc(C(=O)N4CCCC4)cc3N(C)C2=O)cc1OC,13,nt,nt,-22,-17,nt
COc1cc2c(c(OC)c1OC)-c1ccc(SC)c(=O)cc1C(NC(=O)c1ccccc1)CC2 (configuration not stated),nt,0,7,nt,nt,10
CCN(c1ccccc1)S(=O)(=O)c1ccc(Cl)c(NC(=O)CNCc2ccccc2OC)c1,17,5,55*,-21,4,-7
O=C(NN1C(=O)C2C3c4ccccc4C(c4ccccc43)[C@@H]2C1=O)c1ccccc1 (some centres not stated),11,4,-2,-5,-17,-1
COc1ccc(COCC(O)CN2CCC(CN3C(=O)c4cccc5cccc(c45)C3=O)CC2)cc1OC (configuration not stated),49*,4,-13,-27,-18,-9
Cc1ccc(Sc2c([N+](=O)[O-])ncn2C)cc1,11,8,-6,-1,-5,-3
COc1ccc(CCN=c2c([N+](=O)[O-])nn(-c3cccc(C)c3)n2O)cc1OC,75*,0,-4,-21,-30,-2
CCCN(CC(=O)Nc1ccccc1OC)C(=O)c1cc(-c2ccccc2)nn1-c1ccccc1,15,-1,34,16,7,-3
O=C(Nc1ccccc1)c1nc[nH]c1C(=O)NCCNC(=O)c1[nH]cnc1C(=O)Nc1ccccc1,65*,27,56*,-2,39,-2
COC(=O)CS(=O)(=O)c1nnc([C@H](Cc2ccccc2)NC(=O)OC(C)(C)C)o1,4,7,33,17,-4,-2
COc1ccccc1CN(Cc1nc2ccccc2c(=O)[nH]1)C(=O)Nc1ccc(C)cc1,20,14,19,-25,-38,-4
CN(C)CCNc1ccc(-c2nn(C)c(=O)c3ccccc23)cc1[N+](=O)[O-],42*,5,7,-1,-14,-2
CCOC(=O)Cc1csc(SC(C)C(=O)Nc2ccc(NC(C)=O)cc2)n1 (configuration not stated),4,10,10,-6,-7,-2
O=C(Nc1ccc(Oc2ccccc2)cc1)c1csc([C@@H]2O[C@H](CO)[C@@H](O)[C@H]2O)n1,nt,8,59*,nt,nt,4
COc1ccc(S(=O)(=O)N(CC(=O)N/N=C/c2cccs2)c2cc(C)cc(C)c2)cc1OC,50*,13,47,-26,35,-9
CCn1c(SCC(=O)Nc2ccc(NC(=O)c3ccco3)c(OC)c2)nc2ccccc2c1=O,9,4,5,-13,-30,-5
COc1ccc2cc3cc(C(=O)NCCCN4CCC(C)CC4)oc3nc2c1,46*,nt,nt,-4,-19,nt
CCN(CC(=O)Nc1ccc(NC(C)=O)cc1)C(=O)c1cc(-c2ccccc2Cl)nc2ccccc12,nt,39*,72*,nt,nt,0
Cn1cc([N+](=O)[O-])c(C(=O)Nc2ccc(C3CCCCC3)cc2)n1,25,9,8,-1,-16,-7
COc1ccc(-c2cc(C(=O)N3CCCC(C(F)(F)F)C3)c3ccccc3n2)cc1OC (configuration not stated),25,14,50*,-18,-32,-1
O=C(c1cc2sccc2n1Cc1ccccc1)N1CCN(c2nc3ccccc3s2)CC1,17,0,-7,35*,-10,-4
CN(C)c1ccc(N=Nc2ccccc2C(=O)OCC(=O)N(C)C2CCCCC2)cc1,37,2,-29,55*,-18,-3
CC1CCN(C(=O)/C(=C\c2ccco2)NC(=O)c2ccccc2)CC1,20,0,-22,-10,-14,-8
Oc1ccc(Oc2ccc(Oc3ccc(O)cc3)cc2)cc1,24,8,51*,3,-2,-4
O=C1C(=O)N(CCCN2CCOCC2)C(c2ccc(F)cc2)/C1=C(/O)c1ccccc1 (configuration not stated),-10,0,-9,-7,-5,-11
CC1CCN(S(=O)(=O)c2ccc(C(=O)NCc3ccc4c(c3)OCO4)cc2)CC1,-2,17,58*,-4,-22,-7
COc1ccc2nc(-c3ccco3)c(-c3ccco3)nc2c1,29,2,-38,-12,-14,-8
COc1ccccc1N1CCN(S(=O)(=O)c2ccc(F)cc2)CC1,-1,38*,3,-5,-13,-7

# Screens as filed in PubChem BioAssay.
